The source of these data is ChEMBL document CHEMBL4396879, “Conjugation of Short Peptides to Dibenzodiazepinone-Type Muscarinic Acetylcholine Receptor Ligands Determines M2R Selectivity” (J Med Chem, 2019).

Data set [1] in a line: Stability of the compound in human plasma used as 1:2 ratio of plasma to pH 7.4 PBS assessed as intact compound at 100 uM incubated for 24 hr […]. The format is ADME, cell-free. The conditions noted are these: plasma diluted with PBS (1:2), read-out: Stability.
Data set [2] addresses T1, Muscarinic acetylcholine receptor M2 (Homo sapiens) (UniProt P08172).
T1 sequence (whole entry): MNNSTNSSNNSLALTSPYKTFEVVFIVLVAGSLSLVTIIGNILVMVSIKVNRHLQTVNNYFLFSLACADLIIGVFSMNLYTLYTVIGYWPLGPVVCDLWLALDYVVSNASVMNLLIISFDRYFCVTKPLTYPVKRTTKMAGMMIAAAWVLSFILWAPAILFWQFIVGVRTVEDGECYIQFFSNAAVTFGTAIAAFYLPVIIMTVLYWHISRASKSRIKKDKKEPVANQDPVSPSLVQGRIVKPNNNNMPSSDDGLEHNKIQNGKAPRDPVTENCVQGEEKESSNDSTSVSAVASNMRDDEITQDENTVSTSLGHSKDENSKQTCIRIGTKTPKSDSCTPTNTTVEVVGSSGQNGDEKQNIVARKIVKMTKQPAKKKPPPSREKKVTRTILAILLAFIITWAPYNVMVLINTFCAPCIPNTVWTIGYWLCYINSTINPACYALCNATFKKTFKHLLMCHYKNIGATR
Description: Competitive displacement of [3H]-NMS from human muscarinic M2 receptor expressed in CHO-K9 cells using 2 nM [3H]-NMS after 3 hrs by microbeta2 scintillation counting method relative to control. The format is cell-based. The method, boiled down: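 Intact CHO-hM2R cells incubated at 22 °C with a high [3H]NMS concentration (2 nM). […] Curves were fitted by four-parameter logistic fits. Mean ± SEM from ≥4 experiments in triplicate.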
In general terms: Loss of bound radioactivity is the signal in a displacement assay; it reports binding, not function.

Data set [3] concerns the target T2, Muscarinic acetylcholine receptor M5 (Homo sapiens, UniProt P08912).
T2 sequence (P08912 whole entry): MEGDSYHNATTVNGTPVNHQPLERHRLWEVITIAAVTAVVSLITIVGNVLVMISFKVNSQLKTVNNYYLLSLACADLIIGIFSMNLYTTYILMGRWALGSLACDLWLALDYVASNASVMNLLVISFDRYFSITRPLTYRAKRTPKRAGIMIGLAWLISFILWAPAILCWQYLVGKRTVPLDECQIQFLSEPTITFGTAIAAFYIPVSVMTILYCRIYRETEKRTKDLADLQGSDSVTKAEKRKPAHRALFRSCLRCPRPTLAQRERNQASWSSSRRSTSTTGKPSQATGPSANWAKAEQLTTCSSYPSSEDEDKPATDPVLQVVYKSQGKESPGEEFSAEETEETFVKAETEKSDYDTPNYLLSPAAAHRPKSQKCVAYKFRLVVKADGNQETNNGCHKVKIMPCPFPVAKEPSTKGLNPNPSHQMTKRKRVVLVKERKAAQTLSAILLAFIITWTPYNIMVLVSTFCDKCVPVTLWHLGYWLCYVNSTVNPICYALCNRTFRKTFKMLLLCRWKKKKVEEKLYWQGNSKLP
Description: Displacement of [3H]-NMS from human muscarinic M5 receptor expressed in CHO-K9 cells after 3 hrs by microbeta2 scintillation counting method. In kind it is cell-based. In a few lines: (§1)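 [3H]NMS competition binding on intact CHO-hMxR cells in L15 medium with 1% BSA, 3 h at 22 ± 1 °C with gentle shaking. [3H]NMS was 0.2 nM (M1, M2, M3), 0.1 nM (M4) or 0.3 nM (M5). […] Cells were lysed in urea/acetic acid/Triton and counted by liquid scintillation. Ki from Cheng-Prusoff. Triplicates, ≥3 experiments.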

For data set [4], the target named is T3, Muscarinic acetylcholine receptor M1 (Homo sapiens, UniProt P11229).
T3 sequence (P11229 whole entry): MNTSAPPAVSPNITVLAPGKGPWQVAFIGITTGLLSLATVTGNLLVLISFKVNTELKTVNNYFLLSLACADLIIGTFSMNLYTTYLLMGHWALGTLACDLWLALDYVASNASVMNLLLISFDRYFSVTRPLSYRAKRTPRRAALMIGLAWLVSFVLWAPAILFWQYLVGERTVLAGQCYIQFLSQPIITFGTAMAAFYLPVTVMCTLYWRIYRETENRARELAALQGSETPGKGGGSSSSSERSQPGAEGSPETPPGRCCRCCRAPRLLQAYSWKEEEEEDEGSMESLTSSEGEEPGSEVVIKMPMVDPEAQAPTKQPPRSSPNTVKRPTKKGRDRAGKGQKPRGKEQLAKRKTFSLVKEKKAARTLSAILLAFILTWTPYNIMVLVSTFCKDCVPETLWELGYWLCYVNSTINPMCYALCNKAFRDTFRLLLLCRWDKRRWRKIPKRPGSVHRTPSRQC
Description: Displacement of [3H]-NMS from human muscarinic M1 receptor expressed in CHO-K9 cells after 3 hrs by microbeta2 scintillation counting method. The format is cell-based. In a few lines:
as §1

Molecules are shown by their SMILES.

Regarding `CC(=O)N[C@@H](CCCCN)C(=O)N[C@@H](CCCNC(=N)N)C(=O)NCCCCC1CCN(CC(=O)N2c3ccccc3NC(=O)c3ccccc32)CC1`, the remaining at 24 h, 100 µM in data set [1] was above 99%. The Activity in data set [2] is above 95%. For the same compound, the figures for the inhibition constant Ki in data set [3] and in data set [4] were 427 nM and 41.7 nM, respectively.

On to `CC(=O)N[C@@H](CCCCN)C(=O)N[C@@H](C)C(=O)N[C@@H](CCCNC(=N)N)C(=O)NCCN1CCN(CCCCC2CCN(CC(=O)N3c4ccccc4NC(=O)c4ccccc43)CC2)CC1`, for which the remaining at 24 h, 100 µM in data set [1] was above 99%. In data set [2], this compound yielded an Activity above 95%. In addition, the Ki in data set [3] was 295 nM; in data set [4] it was 2.29 nM.

One may read the Ki as the equilibrium dissociation constant of an inhibitor or competing ligand from its target. A low value points to tighter binding.
